Results: ChEMBL document CHEMBL4673221, “Furanoflavones pongapin and lanceolatin B blocks the cell cycle and induce senescence in CYP1A1-overexpressing breast cancer cells” (Bioorg Med Chem, 2018)

Columns and labels:
Cytochrome P450 2C9 = Cytochrome P450 2C9 (Homo sapiens, UniProt P11712); experiment: Inhibition of human CYP2C9 expressed in Sacchrosomes using 3-cyano-7-ethoxycoumarin as substrate by fluorescence based assay; format: ADME
Cytochrome P450 1A1 = molecular target: T1, Cytochrome P450 1A1 (Homo sapiens, UniProt P04798); experiment: Inhibition of human CYP1A1 expressed in sacchrosomes using 7-ethoxyresorufin as substrate by fluorescence based assay
T1 sequence (P04798 whole entry): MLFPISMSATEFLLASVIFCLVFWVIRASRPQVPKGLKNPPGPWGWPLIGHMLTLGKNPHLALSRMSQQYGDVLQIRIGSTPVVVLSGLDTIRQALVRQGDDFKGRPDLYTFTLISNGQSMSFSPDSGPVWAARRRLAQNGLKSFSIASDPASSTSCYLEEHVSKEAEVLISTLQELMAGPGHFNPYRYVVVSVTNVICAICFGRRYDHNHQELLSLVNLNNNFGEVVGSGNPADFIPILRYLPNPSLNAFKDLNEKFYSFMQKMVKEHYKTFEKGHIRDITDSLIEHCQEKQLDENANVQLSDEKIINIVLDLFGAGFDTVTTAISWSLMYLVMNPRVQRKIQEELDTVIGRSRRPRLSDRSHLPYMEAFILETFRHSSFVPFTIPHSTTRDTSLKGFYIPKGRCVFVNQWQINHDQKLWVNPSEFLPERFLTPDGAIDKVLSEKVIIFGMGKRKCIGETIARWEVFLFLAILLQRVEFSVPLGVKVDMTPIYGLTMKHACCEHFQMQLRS
Outline: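 Enzymes were microsomal preparations isolated from recombinant baker's yeast (Sacchrosomes). Compounds were screened at 10 μM for percent inhibition, and IC50 values were also determined. Values are mean ± SD of three independent experiments. Alpha-naphthoflavone served as the positive control.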

Homo sapiens [1] = species on record: Homo sapiens; experiment: Selectivity ratio IC50 for inhibition of human CYP1A2 expressed in sacchrosomes toIC50 for Inhibition of CYP1A1 expressed in sacchrosomes
Homo sapiens [2] = species on record: Homo sapiens; experiment: Selectivity ratio IC50 for inhibition of human CYP1B1 expressed in sacchrosomes toIC50 for Inhibition of CYP1A1 expressed in sacchrosomes

Chain of Cytochrome P450 2C9 (P11712 whole entry): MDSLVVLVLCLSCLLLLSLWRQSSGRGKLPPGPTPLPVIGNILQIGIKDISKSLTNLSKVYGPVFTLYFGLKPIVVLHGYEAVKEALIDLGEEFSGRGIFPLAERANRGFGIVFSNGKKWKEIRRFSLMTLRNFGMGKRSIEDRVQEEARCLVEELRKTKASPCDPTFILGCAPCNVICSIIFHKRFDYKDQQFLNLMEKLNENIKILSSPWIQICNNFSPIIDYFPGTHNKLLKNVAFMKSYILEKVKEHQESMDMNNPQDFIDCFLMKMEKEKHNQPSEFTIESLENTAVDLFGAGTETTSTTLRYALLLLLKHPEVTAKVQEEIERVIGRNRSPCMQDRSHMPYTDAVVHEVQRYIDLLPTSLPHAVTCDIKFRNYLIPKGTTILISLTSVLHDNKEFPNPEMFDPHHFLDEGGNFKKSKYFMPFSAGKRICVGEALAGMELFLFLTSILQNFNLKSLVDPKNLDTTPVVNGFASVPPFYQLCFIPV

| Structure (SMILES) | IC50 (Cytochrome P450 2C9) | IC50 (Cytochrome P450 1A1) | Ratio IC50 (Homo sapiens [1]) | Ratio IC50 (Homo sapiens [2]) |
| --- | --- | --- | --- | --- |
| O=c1cc(-c2ccccc2)oc2c1ccc1occc12 [LANCEOLATIN B] | > 20000 nM | 76 nM | – | – |
| COc1c(-c2ccc3c(c2)OCO3)oc2c(ccc3occc32)c1=O [PONGAPIN] | > 20000 nM | 71 nM | 13 | 52 |
